Data: PMC6102747 (Molecular Medicine Reports, 2018)
Several values for one entry are separate records, joined by “and”; a condition that tells them apart may be missing. Equal entries are not always repeated. Where two headings read alike, the source gives them in different places.

How the values were obtained:
P-gp = assay: Western blot protein expression in small intestine and liver; format: in vivo, rats; details: rat, in vivo
Mdr1 = assay: RT-qPCR mRNA expression in small intestine and liver; format: in vivo, rats; details: VER 4 mg/kg i.g. 7 days, vs control, P<0.001
How it was run: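 Rats, 3 per group, dosed once daily for 7 days: phosphate buffer 5 ml/kg i.v., test compound 2.5/5/10 mg/kg i.v. in phosphate buffer, ketoconazole 75 mg/kg i.g. in olive oil, or verapamil 4 mg/kg i.g. in water. Olive oil 5 ml/kg gavaged 30 min after day-7 dose. Killed 24 h post-dose after overnight fast; liver and intestinal mucosa snap-frozen. qPCR: 40 cycles, 58°C annealing; 2−ΔΔCq.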

Cyp3a1 = assay: RT-qPCR mRNA expression in small intestine and liver; format: in vivo, rats; details: KET 75 mg/kg i.g. 7 days, vs control, P<0.001
Cyp3a2 = assay: as above; format: in vivo, rats; details: KET 75 mg/kg i.g. 7 days, vs control, P<0.001
[1] = healthy volunteers, cited from earlier work

SMILES: COc1ccc(CCN(C)CCCC(C#N)(c2ccc(OC)c(OC)c2)C(C)C)cc1OC (stereo not shown) [VER, verapamil, reference compound]
- decrease in P-gp protein expression (P-gp): 85.02% and 84.54%
- decrease in Mdr1 mRNA expression (Mdr1; liver): 84.33%
- decrease in Mdr1 mRNA expression (Mdr1; small intestine): 65.32%

SMILES: CC(=O)N1CCN(c2ccc(OCC3COC(Cn4ccnc4)(c4ccc(Cl)cc4Cl)O3)cc2)CC1 (stereo not shown) [KET, ketoconazole, reference compound]
- decrease in Cyp3a1 mRNA expression (Cyp3a1; liver): 78.64%
- decrease in Cyp3a1 mRNA expression (Cyp3a1; small intestine): 78.27%
- decrease in Cyp3a2 mRNA expression (Cyp3a2; liver): 87.39%
- decrease in Cyp3a2 mRNA expression (Cyp3a2; small intestine): 70.09%

SMILES: O=c1c(O)c(-c2ccc(O)c(O)c2)oc2cc(O)cc(O)c12 [quercetin]
- increase in AUC of CsA ([1]; CsA 30 min following quercetin administration): 36%
- increase in AUC of CsA ([1]; CsA 3 days following quercetin administration): 47%
- increase in AUC of CsA ([1]; co-administration of quercetin (5 mg/kg) and CsA): 18%
